Laboratory results taken from ChEMBL document CHEMBL3612041, “Combating highly resistant emerging pathogen Mycobacterium abscessus and Mycobacterium tuberculosis with novel salicylanilide esters and carbamates” (Eur J Med Chem, 2015).
Converted amounts (≈) assume the structure as drawn.

Columns and labels:
[1] = Solubility of the compound in RPMI-1640/Sula media by spectrophotometric analysis; assay type: physicochemical
Procedure, shortened: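 Solubility measured under assay conditions in RPMI and Sula media with 1 v/v% DMSO. Undissolved compound removed on a PVDF filter. 120 µL filtrate mixed with 80 µL acetonitrile, and concentration measured spectrophotometrically.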

[2] = test system: Mycobacteroides abscessus; assay: Antimycobacterial activity against Mycobacterium abscessus ATCC 19977 after 7 days by serial dilution method; assay type: functional
Procedure, shortened: (§1)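 Serial dilution in in-house Sula semisynthetic medium, pH 6.5. Compounds added as DMSO solutions at 10 doses, final 0.05–100 µg/mL. Incubation at 37 °C, 7 days for M. abscessus and 28 days for M. tuberculosis strains. MIC taken as the lowest concentration giving visible growth inhibition, confirmed by CFU on drug-free Löwenstein-Jensen medium after further equal incubation. Repeated at least twice.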

[3] = test system: Mycobacterium tuberculosis; assay: Antimycobacterial activity against Mycobacterium tuberculosis H37Rv ATCC 27294 after 28 days by serial dilution method; assay type: functional; settings: for MIC: Mycobacterium tuberculosis, H37Rv ATCC 27294, 672 h; procedure, shortened: as §1
MONO-MAC-6 = assay: Cytostatic activity against human MONO-MAC-6 cells assessed as cell viability after 16 hrs by MTT assay; assay type: cell-based; settings: MONO-MAC-6, 16 h
Procedure, shortened: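 MonoMac6 cells kept in RPMI-1640 with 10% FCS, 2 mM L-glutamine and gentamycin at 37 °C, 5% CO2. Cells plated 10⁵ per well and treated after 24 h for 16 h in serum-free RPMI (1.0 v/v% DMSO), 5×10⁻² to 10² µM. MTT at 367 µg/mL final for 3.5 h, crystals dissolved in DMSO, OD540 minus OD620. Cytotoxicity % versus untreated control fitted sigmoidally for IC50. Two independent experiments, 4–8 parallels.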

[4] = Selectivity index, ratio of IC50 for human MONO-MAC-6 cells to MIC for Mycobacterium abscessus ATCC 19977; assay type: toxicity; settings: read-out: Selectivity Index
[5] = Selectivity index, ratio of IC50 for human MONO-MAC-6 cells to MIC for Mycobacterium tuberculosis H37Rv ATCC 27294; assay type: toxicity; settings: read-out: Selectivity Index
[6] = test system: Mycobacteroides abscessus; assay: Potency index, ratio of ciprofloxacin MIC to compound MIC for Mycobacterium abscessus ATCC 19977; assay type: functional
[7] = test system: Mycobacteroides abscessus; assay: Potency index, ratio of gentamicin MIC to compound MIC for Mycobacterium abscessus ATCC 19977; assay type: functional
[8] = Retention time of the compound in serum-free RPMI-1640 medium containing 10% DMSO at 0.5 mg/ml after 5 hrs by RP-HPLC analysis; assay type: physicochemical
Procedure, shortened: (§2)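 Stability in serum-free RPMI-1640 with 10% DMSO at 0.5 mg/ml, monitored by RP-HPLC on a C18 column. Gradient of 0.1% TFA water/acetonitrile-water, 1 ml/min, ambient temperature. Peaks identified by ESI-MS.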

[9] = Drug level in serum-free RPMI-1640 medium treated with [4-bromo-2-[[4-(trifluoromethyl)phenyl]carbamoyl]phenyl] 5-chloropyrazine-2-carboxylate at 0.75 mg/ml after 29 hrs by ESI-MS spectra analysis; assay type: physicochemical
[10] = Retention time of the compound in DMSO at 0.75 mg/ml measured at 0 min by RP-HPLC analysis; assay type: physicochemical; settings: 0 h
Procedure, shortened: (§3)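 Stability in DMSO at 0.75 mg/ml, monitored by RP-HPLC on a C18 4.6×150 mm column. Gradient 0–100% B (A: 0.1% TFA in water; B: 0.1% TFA in acetonitrile-water 80:20), 1 ml/min, ambient temperature. Sampled at 0 min and after 29 h, detection at 280 or 220 nm.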

[11] = Retention time of the compound in DMSO at 0.75 mg/ml measured after 29 hrs by RP-HPLC analysis; assay type: physicochemical; procedure, shortened: as §3
[12] = Half life of the compound in serum-free RPMI-1640 medium at 0.75 mg/ml by RP-HPLC analysis; assay type: ADME
[13] = Retention time of the compound in serum-free RPMI-1640 medium containing 10% DMSO at 0.5 mg/ml after 30 mins by RP-HPLC analysis; assay type: physicochemical; settings: 0.5 h; procedure, shortened: as §2
[14] = Mycobacteroides abscessus, ATCC 19977, 168 h

Compound | solubility [1] | Activity [2] | MIC [2, 14] | Activity [3] | MIC [3] | IC50 (MONO-MAC-6) | selectivity ratio [4] | selectivity ratio [5] | Ratio [6] | Ratio [7] | Retention_time [8] | Drug metabolism [9] | Retention_time [10] | Retention_time [11] | half-life at 0.75 mg/ml [12] | Retention_time [13] | MIC [2]
O=C(NCCCCl)Oc1ccc(Cl)cc1C(=O)Nc1ccc(C(F)(F)F)cc1 | < 50 µM | 0 CFU | 0.2 µM (≈ 0.087 µg/mL) | 1 CFU | 0.5 µM (≈ 0.218 µg/mL) | 8.8 µM | 44 | 17.6 | 15 | 53 |  |  |  |  |  |  | 
O=C(NCCCl)Oc1ccc(Br)cc1C(=O)Nc1ccc(C(=O)c2ccccc2)cc1 | < 50 µM | 0 CFU | 40 µM (≈ 20.1 µg/mL) | 2 CFU | 8 µM (≈ 4.01 µg/mL) | 24.9 µM | 0.6 | 3.1 |  |  |  |  |  |  |  |  | 
O=C(Oc1ccc(Cl)cc1C(=O)Nc1ccc(Cl)c(Cl)c1)c1cnc(Cl)cn1 | < 100 µM | 0 CFU | 1.1 µM (≈ 0.503 µg/mL) | 10 CFU | 1.1 µM (≈ 0.503 µg/mL) | 10.1 µM | 9.2 | 9.2 |  |  |  |  |  |  |  |  | 
O=C(NCCCCl)Oc1ccc(Cl)cc1C(=O)Nc1ccc(C(=O)c2ccccc2)cc1 | < 50 µM | 0 CFU | 42.5 µM (≈ 20 µg/mL) | 3 CFU | 8.5 µM (≈ 4.01 µg/mL) | 16.1 µM | 0.4 | 1.9 |  |  |  |  |  |  |  |  | 
O=C(Nc1ccc(C(F)(F)F)cc1)c1cc(Cl)ccc1O |  | 0 CFU | 3.2 µM (≈ 1.01 µg/mL) | 0 CFU | 1.6 µM (≈ 0.505 µg/mL) | 5.3 µM |  |  |  |  |  |  |  |  |  |  | 
O=C(O)c1cnc(Cl)cn1 | < 500 µM |  | > 633 µM |  | > 633 µM |  |  |  |  |  | 12.3 min | metabolite_detected |  |  |  |  | 
CCCNC(=O)Oc1ccc(Cl)cc1C(=O)Nc1ccc(C(=O)c2ccccc2)cc1 | < 50 µM | 0 CFU | 22.9 µM (≈ 10 µg/mL) | 3 CFU | 9.2 µM (≈ 4.02 µg/mL) | 18.7 µM | 0.8 | 2 |  |  |  |  |  |  |  |  | 
O=C(NCCCCl)Oc1ccc(Cl)cc1C(=O)Nc1ccc(Cl)c(Cl)c1 | < 50 µM | 0 CFU | 1.2 µM (≈ 0.523 µg/mL) | 0 CFU | 2.3 µM (≈ 1 µg/mL) | 2.5 µM | 2.1 | 1.1 |  |  |  |  |  |  |  |  | 
O=C(Oc1ccc(Cl)cc1C(=O)Nc1ccc(C(F)(F)F)cc1)c1cnc(Cl)cn1 | < 100 µM | 0 CFU | 5.5 µM (≈ 2.51 µg/mL) | 3 CFU | 1.1 µM (≈ 0.502 µg/mL) | 1.1 µM | 0.2 | 1 |  |  |  |  |  |  |  |  | 
O=C(Oc1ccc(Br)cc1C(=O)Nc1ccc(Cl)c(Cl)c1)c1cnc(Cl)cn1 | < 100 µM | 0 CFU | 1 µM (≈ 0.502 µg/mL) | 1 CFU | 2 µM (≈ 1 µg/mL) | 5.7 µM | 5.7 | 2.9 |  |  |  |  |  |  |  |  | 
O=C(O)c1cn(C2CC2)c2cc(N3CCNCC3)c(F)cc2c1=O [CIPROFLOXACIN] |  |  | 3 µM (≈ 0.994 µg/mL) |  |  |  |  |  |  |  |  |  |  |  |  |  | 
O=C(NCCCl)Oc1ccc(Cl)cc1C(=O)Nc1ccc(C(=O)c2ccccc2)cc1 | < 50 µM | 0 CFU | 43.6 µM (≈ 19.9 µg/mL) | 2 CFU | 8.7 µM (≈ 3.98 µg/mL) | 37.8 µM | 0.9 | 4.3 |  |  |  |  |  |  |  |  | 
O=C(Nc1ccc(Cl)c(Cl)c1)c1cc(Br)ccc1O | < 100 µM | 0 CFU | 7 µM (≈ 2.53 µg/mL) | 2 CFU | 1.4 µM (≈ 0.505 µg/mL) | 3.5 µM | 0.5 | 2.5 |  |  |  |  |  |  |  |  | 
CCCNC(=O)Oc1ccc(Cl)cc1C(=O)Nc1ccc(Cl)c(Cl)c1 | < 50 µM | 0 CFU | 1.3 µM (≈ 0.522 µg/mL) | 0 CFU | 0.2 µM (≈ 0.0803 µg/mL) | 7 µM | 5.4 | 35 |  |  |  |  |  |  |  |  | 
O=C(NCCCCl)Oc1ccc(Br)cc1C(=O)Nc1ccc(C(F)(F)F)cc1 | < 50 µM | 0 CFU | 0.2 µM (≈ 0.0959 µg/mL) | 8 CFU | 1 µM (≈ 0.48 µg/mL) | 5.7 µM | 28.5 | 5.7 | 15 | 53 |  |  | 22.6 min | 22.6 min | 0.183 h | 22.6 min | 
O=C(NCCCl)Oc1ccc(Cl)cc1C(=O)Nc1ccc(Cl)c(Cl)c1 | < 50 µM | 0 CFU | 1.2 µM (≈ 0.507 µg/mL) | 2 CFU | 1.2 µM (≈ 0.507 µg/mL) | 4.6 µM | 3.8 | 3.8 |  |  |  |  |  |  |  |  | 
O=C(Nc1ccc(Cl)c(Cl)c1)c1cc(Cl)ccc1O | < 100 µM | 0 CFU | 3.2 µM (≈ 1.01 µg/mL) | 2 CFU | 1.6 µM (≈ 0.507 µg/mL) | 3.6 µM | 1.1 | 2.3 |  |  |  |  |  |  |  |  | 
O=C(NCCCCl)Oc1ccc(Br)cc1C(=O)Nc1ccc(C(=O)c2ccccc2)cc1 | < 50 µM | 0 CFU | 38.9 µM (≈ 20.1 µg/mL) | 2 CFU | 8.7 µM (≈ 4.49 µg/mL) | 12.6 µM | 0.3 | 1.4 |  |  |  |  |  |  |  |  | 
O=C(c1ccccc1)c1ccc(NC(=O)c2cc(Cl)ccc2O)cc1 | < 50 µM | 0 CFU | 28.5 µM (≈ 10 µg/mL) | 3 CFU | 14.2 µM (≈ 5 µg/mL) | 48 µM | 1.7 | 3.4 |  |  |  |  |  |  |  |  | 
GENTAMICIN |  |  |  |  |  |  |  |  |  |  |  |  |  |  |  |  | 10.5 µM
O=C(c1ccccc1)c1ccc(NC(=O)c2cc(Br)ccc2O)cc1 | < 50 µM | 0 CFU | 25.3 µM (≈ 10 µg/mL) | 2 CFU | 12.7 µM (≈ 5.03 µg/mL) | 21.8 µM | 0.9 | 1.7 |  |  |  |  |  |  |  |  | 
O=C(NCCCCl)Oc1ccc(Br)cc1C(=O)Nc1ccc(Cl)c(Cl)c1 | < 50 µM | 0 CFU | 2.1 µM (≈ 1.01 µg/mL) | 2 CFU | 0.4 µM (≈ 0.192 µg/mL) | 9.5 µM | 4.5 | 23.8 |  |  |  |  |  |  |  |  | 
O=C(NCCCl)Oc1ccc(Cl)cc1C(=O)Nc1ccc(C(F)(F)F)cc1 | < 50 µM | 0 CFU | 1.2 µM (≈ 0.505 µg/mL) | 1 CFU | 0.5 µM (≈ 0.211 µg/mL) | 7.6 µM | 6.3 | 15.2 |  |  |  |  |  |  |  |  | 
NNC(=O)c1ccncc1 [ISONIAZID] |  | 26 CFU | 292 µM (≈ 40 µg/mL) | 0 CFU | 1.17 µM (≈ 0.16 µg/mL) |  |  |  |  |  |  |  |  |  |  |  | 
O=C(NCCCl)Oc1ccc(Br)cc1C(=O)Nc1ccc(C(F)(F)F)cc1 | < 50 µM | 0 CFU | 4.3 µM (≈ 2 µg/mL) | 0 CFU | 0.4 µM (≈ 0.186 µg/mL) | 9.3 µM | 2.2 | 23.3 |  |  |  |  |  |  |  |  | 
O=C(NCCCl)Oc1ccc(Br)cc1C(=O)Nc1ccc(Cl)c(Cl)c1 | < 50 µM | 0 CFU | 0.2 µM (≈ 0.0933 µg/mL) | 2 CFU | 0.2 µM (≈ 0.0933 µg/mL) | 6.9 µM | 34.5 | 34.5 | 15 | 53 |  |  |  |  |  |  | 
O=C(Oc1ccc(Br)cc1C(=O)Nc1ccc(C(F)(F)F)cc1)c1cnc(Cl)cn1 | < 100 µM | 0 CFU | 5 µM (≈ 2.5 µg/mL) | 0 CFU | 1 µM (≈ 0.501 µg/mL) | 1.1 µM | 0.2 | 1.1 |  |  | 24 min |  | 24 min | 24 min | 3.7 h | 24 min | 
